Numbered stars: 1 amine (or outer) side, 2 acyl side, 3 side chain; on linkers, the order of the positions; unused ones are H or OH. Square brackets hold non-standard residues; d marks the D form. Peptide text beside a SMILES is read from it. * marks the point of attachment. γGlu = O=C(O)[CH](CCC(=O)[*:2])N[*:1]; Phg = N[CH](C(=O)O)c1ccccc1; Bn = c1ccc(C*)cc1
Key:
[1] = target: T1, Glutathione S-transferase Mu 1 (Homo sapiens, UniProt P09488); assay: Inhibitory activity was measured on recombinant human Glutathione S-transferase Mu 1
T1 sequence (P09488 whole entry): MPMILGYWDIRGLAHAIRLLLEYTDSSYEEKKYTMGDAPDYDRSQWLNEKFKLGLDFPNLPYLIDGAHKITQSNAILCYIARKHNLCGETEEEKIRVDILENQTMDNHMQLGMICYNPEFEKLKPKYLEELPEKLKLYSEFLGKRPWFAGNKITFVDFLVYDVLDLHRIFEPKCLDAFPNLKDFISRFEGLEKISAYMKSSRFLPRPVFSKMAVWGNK
How it was run: (§1)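 Enzyme inhibition was measured in the reaction of recombinant human GST isozymes (four isozymes tested) with glutathione and 1-chloro-2,4-dinitrobenzene (CDNB) as the electrophilic substrate. Ki values were determined by a previously published method. The error in each measurement is stated as ±30%.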

[2] = target: T2, Glutathione S-transferase A1 (Homo sapiens, UniProt P08263); assay: Inhibitory activity was measured on recombinant human Glutathione-S-transferase A1 enzyme; how it was run: as §1
T2 sequence (P08263 whole entry): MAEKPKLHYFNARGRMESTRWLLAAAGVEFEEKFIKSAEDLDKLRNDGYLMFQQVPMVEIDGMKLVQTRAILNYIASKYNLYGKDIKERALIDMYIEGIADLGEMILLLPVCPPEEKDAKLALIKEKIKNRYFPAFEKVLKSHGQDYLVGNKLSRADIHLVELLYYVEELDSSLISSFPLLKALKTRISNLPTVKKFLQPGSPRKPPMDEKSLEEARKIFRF

[3] = target: T3, Glutathione S-transferase Mu 2 (Homo sapiens, UniProt P28161); assay: Inhibitory activity was measured on recombinant human Glutathione S-transferase Mu 2; how it was run: as §1
T3 sequence (P28161 whole entry): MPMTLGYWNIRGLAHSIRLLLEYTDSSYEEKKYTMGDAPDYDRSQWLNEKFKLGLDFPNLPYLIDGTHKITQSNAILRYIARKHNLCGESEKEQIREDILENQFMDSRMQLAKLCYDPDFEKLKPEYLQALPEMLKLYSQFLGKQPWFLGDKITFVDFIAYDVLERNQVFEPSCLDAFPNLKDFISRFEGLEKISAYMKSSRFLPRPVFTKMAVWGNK

[4] = target: Glutathione S-transferase P (Homo sapiens, UniProt P09211); assay: Inhibitory activity was measured on recombinant human Glutathione S-transferase P; how it was run: as §1
Sequence of Glutathione S-transferase P (P09211 whole entry): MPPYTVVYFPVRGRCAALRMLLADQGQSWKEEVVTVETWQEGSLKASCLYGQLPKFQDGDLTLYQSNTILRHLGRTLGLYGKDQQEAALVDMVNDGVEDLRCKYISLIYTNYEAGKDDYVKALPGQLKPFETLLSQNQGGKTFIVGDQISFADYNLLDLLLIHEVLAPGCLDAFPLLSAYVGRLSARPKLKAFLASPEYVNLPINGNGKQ

[5] = target: T1, Glutathione S-transferase Mu 1; assay: Inhibitory activity was measured on recombinant human Glutathione-S-transferase M1a enzyme; how it was run: as §1

Row | Compound | Ki [1] | Ki [2] | Ki [3] | Ki [4] | Ki [5]
1 | Cc1ccc(CSCC(NC(=O)CCC(N)C(=O)O)C(=O)NCCC(=O)O)cc1 (configuration not stated) | 2.1 µM | 43 µM | 20 µM | 40 µM | 
2 | NC(CCC(=O)NC(CSCc1ccc(Cl)cc1)C(=O)NC(C(=O)O)c1ccccc1)C(=O)O (configuration not stated) |  | 14.7 µM | 48.3 µM | 0.12 µM | 15.1 µM
3 | CCCCCCSCC(NC(=O)CCC(N)C(=O)O)C(=O)NCC(=O)O (configuration not stated) | 2 µM | 0.84 µM | 36 µM |  | 
4 | NC(CCC(=O)NC(CSCc1ccccc1)C(=O)NCCC(=O)O)C(=O)O (configuration not stated) | 22 µM | 360 µM | 26 µM | 710 µM | 
5 | CCCCCCSCC(NC(=O)CCC(N)C(=O)O)C(=O)NC(C(=O)O)c1ccccc1 (configuration not stated) | 41 µM | 5.8 µM | 97 µM | 0.85 µM | 
6 | CCCCCCSCC(NC(=O)CCC(N)C(=O)O)C(=O)NCCC(=O)O (configuration not stated) | 11 µM | 43 µM | 42 µM | 550 µM | 
7 | NC(CCC(=O)NC(CSCc1ccccc1)C(=O)NC(C(=O)O)c1ccccc1)C(=O)O (configuration not stated) (γGlu-Cys(Bn)-[Phg]-OH; configuration not given here) | 57.8 µM | 24.3 µM | 184 µM | 0.42 µM | 
